Laboratory results as given in ChEMBL document CHEMBL3112561, “Small molecule disruptors of the glucokinase-glucokinase regulatory protein interaction: 2. Leveraging structure-based drug design to identify analogues with improved pharmacokinetic profiles” (J Med Chem, 2014).

How the values were obtained:
Liver microsome [1] = experiment: Drug metabolism in rat liver microsomes assessed as oxidation of bicyclic morpholine ring; format: ADME
[2] = Oral bioavailability in rat at 10 mg/kg; format: ADME, organism-based; settings: in vivo
[3] = molecular target: T1, Glucokinase regulatory protein (Mus musculus, UniProt Q91X44); experiment: Induction of GK translocation from nucleus to cytoplasm of mouse hepatocytes preincubated for 20 mins followed by glucose challenge measured after 40 mins by Hoechst 33342 staining-based assay; format: cell-based, Hepatocyte
T1 sequence (Q91X44 whole entry): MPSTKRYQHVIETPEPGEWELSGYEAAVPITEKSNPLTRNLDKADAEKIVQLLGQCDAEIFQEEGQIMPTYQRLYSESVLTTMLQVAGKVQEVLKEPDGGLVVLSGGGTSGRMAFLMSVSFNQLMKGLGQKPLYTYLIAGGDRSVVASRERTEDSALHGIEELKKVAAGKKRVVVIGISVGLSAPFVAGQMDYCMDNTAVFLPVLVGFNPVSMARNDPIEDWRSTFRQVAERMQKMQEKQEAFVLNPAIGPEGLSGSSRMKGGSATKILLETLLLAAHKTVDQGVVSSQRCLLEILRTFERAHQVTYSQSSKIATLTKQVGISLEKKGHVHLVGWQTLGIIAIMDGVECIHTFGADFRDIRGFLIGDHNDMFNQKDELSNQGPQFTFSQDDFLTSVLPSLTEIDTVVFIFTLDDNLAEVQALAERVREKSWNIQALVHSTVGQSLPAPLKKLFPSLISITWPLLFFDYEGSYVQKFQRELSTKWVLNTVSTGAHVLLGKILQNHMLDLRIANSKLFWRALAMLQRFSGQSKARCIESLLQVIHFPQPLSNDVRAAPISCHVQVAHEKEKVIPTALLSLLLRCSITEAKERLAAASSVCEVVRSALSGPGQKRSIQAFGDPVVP

[4] = Intrinsic clearance in human liver microsomes at 1 uM after 30 mins in presence of NADPH; format: ADME; settings: read-out: CLH
Mus musculus [5] = experiment: Unbound maximum concentration in C57Bl6 mouse at 100 mg/kg, po; format: ADME, organism-based; set-up: dose 100 mg/kg, route oral; settings: in vivo
[6] = Mean residence time in rat at 10 mg/kg, po; format: ADME, organism-based; set-up: dose 10 mg/kg, route oral; settings: in vivo
How it was run: (§1)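 Oral PK at 10 mg/kg in 1% Tween 80, 2% HPMC, 97% water, […]; mean residence time from plasma profile.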

[7] = Fraction unbound in rat plasma at 10 mg/kg, po by rapid equilibrium dialysis method; format: ADME, organism-based; set-up: dose 10 mg/kg, route oral
How it was run: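 Plasma fraction unbound measured by rapid equilibrium dialysis.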

[8] = Volume of distribution at steady state in rat at 2 mg/kg, iv; format: ADME, organism-based; set-up: dose 2 mg/kg, route intravenous; settings: in vivo, read-out: Vdss
How it was run: (§2)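 Intravenous PK at 2 mg/kg in 100% DMSO; steady-state volume of distribution derived from plasma profile.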

[9] = Ratio of EC50 for induction of GK translocation from nucleus to cytoplasm of mouse hepatocytes to ratio of unbound maximum concentration in C57Bl6 mouse; set-up: species or system Hepatocyte
[10] = Clearance in rat at 2 mg/kg, iv; format: ADME, organism-based; set-up: dose 2 mg/kg, route intravenous; settings: in vivo
Liver microsome [11] = experiment: Drug metabolism in human liver microsomes assessed as oxidation of bicyclic morpholine ring; format: ADME
Plasma [12] = experiment: Unbound plasma concentration in insulin-resistant db/db mouse at 30 mg/kg, po measured at 6 hrs; format: ADME, organism-based; set-up: dose 30 mg/kg, route oral; settings: in vivo
How it was run: (§3)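 Fed db/db mice dosed orally (10, 30, 100 mg/kg) in 2% HPMC/1% Tween 80 vehicle, pH 2.2 (MSA), gavaged at 9:00 AM. A 15 μL whole-blood sample taken at 6 h post-dose for drug exposure, reported as unbound plasma concentration.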

Mus musculus [13] = experiment: Unbound maximum concentration in C57Bl6 mouse at 10 mg/kg, po; format: ADME, organism-based; set-up: dose 10 mg/kg, route oral; settings: in vivo
[14] = Volume of distribution at steady state in C57Bl6 mouse at 2 mg/kg, iv; format: ADME, organism-based; set-up: dose 2 mg/kg, route intravenous; settings: in vivo, read-out: Vdss; how it was run: as §2
[15] = Oral bioavailability in C57Bl6 mouse at 10 mg/kg; format: ADME, organism-based; settings: in vivo
Plasma [16] = experiment: Unbound plasma concentration in insulin-resistant db/db mouse at 100 mg/kg, po measured at 6 hrs; format: ADME, organism-based; set-up: dose 100 mg/kg, route oral; settings: in vivo; how it was run: as §3
[17] = Mean residence time in C57Bl6 mouse at 10 mg/kg, po; format: ADME, organism-based; set-up: dose 10 mg/kg, route oral; settings: in vivo; how it was run: as §1
Plasma [18] = experiment: Unbound plasma concentration in insulin-resistant db/db mouse at 10 mg/kg, po measured at 6 hrs; format: ADME, organism-based; set-up: dose 10 mg/kg, route oral; settings: in vivo; how it was run: as §3

| Compound | Drug metabolism (Liver microsome [1]) | bioavailability [2] [%] | EC50 [3] [nM] | microsomal CLint at 1 µM [4] [µL/min/mg] | fCmax (Mus musculus [5]) [µM] | MRT [6] [h] | fraction unbound [7] | Vd [8] [L/kg] | Ratio [9] | clearance [10] [mL/min/kg] | Drug metabolism (Liver microsome [11]) | Cp(f) (Plasma [12]) [µM] | fCmax (Mus musculus [13]) [µM] | Vd [14] [L/kg] | bioavailability [15] [%] | Cp(f) (Plasma [16]) [µM] | MRT [17] [h] | Cp(f) (Plasma [18]) [µM] |
| --- | --- | --- | --- | --- | --- | --- | --- | --- | --- | --- | --- | --- | --- | --- | --- | --- | --- | --- |
| C[C@H]1COCCN1C[C@H]1CN(S(=O)(=O)c2cccs2)CCN1c1ccc([C@@](C)(O)C(F)(F)F)cc1 | Active | 7 | 1790 | 353 | 0.032 | 4.4 | 0.037 | 8.3 | 50 | 68.3 | Active | – | – | – | – | – | – | – |
| CC#C[C@H]1CN(S(=O)(=O)c2ccc(N)nc2)CCN1c1ccc([C@@](C)(O)C(F)(F)F)cc1 | – | 82 | – | – | – | 4.6 | – | 1.6 | – | – | – | 0.24 | 0.292 | 1 | 39 | 0.786 | 5.3 | 0.058 |
